Screening data (PubChem)
In the library only some 2.3% were active in any assay of this set; here they are far more common.
TRPC6 activator: mouse TRPC6 channel activators, primary screen, cell-based, HEK293, membrane potential dye; Short transient receptor potential channel 6 (Mus musculus), Q61143; HEK293-TRPC6 membrane potential dye fluorescence; hits give high values; B-score at 10 µM; 0.13% of 310,000 active;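 active = B-score of the integrated fluorescence ratio above library mean plus 3 SD, and starting fluorescence ratio within library mean plus 5 SD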;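 also: higher score means more depolarization so channel activation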
TRPC4 agonist: activators of mouse TRPC4 channel, primary screen, Fluo4 calcium, HEK293 TRPC4beta/mu-opioid cells; 0.49% of 310,000 active; B-score at 10 µM; Short transient receptor potential channel 4 (Mus musculus), Q9QUQ5; AID 2237, 2010; Fluo4 calcium fluorescence; hits give high values;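 active = B-score above 5 SD of library B-scores, and initial fluorescence ratio not above library mean plus 5 SD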;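 also: positive B-score marks a calcium rise read as TRPC4 activation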
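Assay system: HEK293 stable line with TRPC4beta plus mu-opioid receptor; schedule: 45 min room-temperature Fluo4 loading, 110 s read; technique: kinetic Fluo4 calcium fluorescence; evaluation: integrated baseline-normalised fluorescence ratio, converted to per-well B score; controls: buffer (low) and maximal DAMGO (high)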
TRPC6 inhibitor: mouse TRPC6 channel inhibitors, primary screen, cell-based, HEK293, membrane potential dye; 1.1% of 310,000 active; B-score at 10 µM; ACh-evoked depolarization; hits give low values;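 active = B-score under library mean minus 3 SD, initial fluorescence not abnormally high, positive integrated signal ratio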;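 also: B-score derived from integrated fluorescence ratio over the kinetic read; more negative B-score means stronger inhibition of depolarization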
TRPC4 inh: inhibitors of mouse TRPC4 channel, primary screen, Fluo4 calcium, HEK293 TRPC4beta/mu-opioid cells | B-score at 10 µM | Short transient receptor potential channel 4 (Mus musculus), Q9QUQ5 | DAMGO-evoked Fluo4 calcium flux; hits give low values | 0.39% of 300,000 active;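 active = B-score over 3 SD under the library average, no early fluorescence shift, positive overall ratio signal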
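Assay system: HEK293 cells with stable TRPC4beta plus mu-opioid receptor expression. Dosing: single dose. Measured by: Fluo4 Ca2+ flux fluorescence. Also added: DAMGO in two steps, submaximal then maximal. Read-out: B score from integrated Fluo4 fluorescence ratio.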
TRPC4 potent: positive allosteric modulators of TRPC4, primary screen, cell-based, mouse TRPC4beta, HEK293 mu-opioid, Fluo-4 calcium. Short transient receptor potential channel 4 (Mus musculus), Q9QUQ5. DAMGO EC20, Fluo-4 Ca2+ flux; hits give high values. B-score at 10 µM. 0.42% of 310,000 active. AID 2227, 2009;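 active = B-score of calcium response area above 5 SD of library B-scores, with initial fluorescence ratio within 5 SD of library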;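 also: B-score of integrated fluorescence ratio over time as area under calcium response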
* = called active by the depositor; i = inactive.

SMILES | TRPC6 activator | TRPC4 agonist | TRPC6 inhibitor | TRPC4 inh | TRPC4 potent
CCOC(=O)N1c2ccccc2Sc2ccccc21 | i | i | i | i | i
C/C(=N\NC(=O)c1cc2ccccc2cc1O)c1ccccn1 | i | 53* | i | i | i
CN1CCN(C2CCN(c3cccc(Cl)c3)CC2)CC1CCO (stereo not drawn) | i | i | i | i | i
CCc1ccc2[nH]c(=O)c(C3C(C#N)=C(N)Oc4c3ccc3cccnc43)cc2c1 (stereo not drawn) | i | i | -5.9* | i | i
CCCCN(C)C(=O)Cn1ncc2c3ccccc3n(CCC)c2c1=O | i | i | i | i | 21*
O=C(NCCc1ccc(Cl)cc1)c1cccc(NC2=NC3CS(=O)(=O)CC3S2)c1 (stereo not drawn) | i | i | i | i | i
CCOc1cc(/C=C2\SC(=S)N(NS(=O)(=O)c3ccc(C)cc3)C2=O)ccc1O | i | i | i | i | i
CCCOc1ccc(N2C(=O)CC(N3CCN(c4nc5ccccc5s4)CC3)C2=O)cc1 (stereo not drawn) | i | i | i | i | i
COc1ccc(-c2nsc3c(N4CCCCC4C)ncnc23)cc1 (stereo not drawn) | i | i | i | i | 11*
Cc1ccc2nc(N(CCCN(C)C)C(=O)c3ccc(S(=O)(=O)N4CCCCCC4)cc3)sc2c1 | i | 43* | i | i | 14*
OCCC1CN(Cc2nc3ccccc3s2)CCN1CCc1ccccc1 (stereo not drawn) | i | 60* | i | i | i
Cc1cc(N2CCN(C)CC2)n2cc(-c3ccc(F)cc3)nc2n1 | i | i | i | i | 15*
CCOC(=O)c1c(CN2CCCCC2)n(C)c2cc(Br)c(O)cc12 | i | i | i | i | i
N=c1c(C(=O)NC2CCCC2)cc2c(=O)n3ccccc3nc2n1CC1CCCO1 (stereo not drawn) | i | i | i | i | i
CCOc1ccc(-n2cc(-c3ccccc3)c3c(N4CCOCC4)ncnc32)cc1 | i | i | i | i | 16*
CCOC(=O)Cc1csc(NC(=O)CSc2nc(N)c3c(C)c(C)sc3n2)n1 | i | i | i | i | i
CNC(=S)NNC(=O)c1cc(C(C)(C)C)nn1Cc1ccc(F)cc1 | i | i | i | i | i
COc1cc(C(=O)NCC(c2cccs2)N(C)C)cc(Cl)c1OC(C)C (stereo not drawn) | i | 63* | i | i | i
CO/N=C(/CN1CCCCC1)c1ccc(Cl)cc1 | i | i | i | i | i
COC(=O)c1ccccc1NC(=O)c1cnn2cccnc12 | i | i | i | i | 54*
CC1(C)CC(=O)C(C(C2=C(O)CC(C)(C)CC2=O)c2ccc(Br)s2)C(=O)C1 (stereo not drawn) | i | i | i | i | 10*
COc1ccc(C(CNC(=O)c2ccccc2SC)N(C)C)cc1 (stereo not drawn) | i | 88* | i | i | i
Cc1ccc(/C=C/C(=O)NC2CCCCCCC2)o1 | i | i | i | i | 27*
COc1ccc(Cl)cc1C(=O)NCC(c1ccco1)N1CCCC1 (stereo not drawn) | i | 52* | i | i | i
CCN(CC)CCSc1nc(O)c(C(C)C)c(=O)[nH]1 | i | 80* | i | i | 12*
COc1ccc(Cl)cc1C(=O)CSc1nnnn1C | i | i | i | i | i
O=c1oc2ccccc2c(Nc2ccccc2)c1CN1CCCCC1 | i | i | i | -7* | i
CCn1cc(-c2cc(C(=O)O)c3ccccc3n2)cn1 | i | i | i | i | i
CCn1c(N2CCN(C(=O)NC3CCCCC3)CC2)nc2ccccc21 | i | 46* | i | i | i
O=[N+]([O-])c1ccc(SCCc2ccncc2)cc1 | i | i | i | i | i
